Measurements reported in ChEMBL document CHEMBL1151460, “Identification and evaluation of a highly effective fusion inhibitor for human metapneumovirus” (Antimicrob Agents Chemother, 2008).
Calls of active or inactive are those of the source. The rule behind the calls is not given here. Where a SMILES comes first, the peptide text is derived from it.

Columns and labels:
[1] = test system: Human metapneumovirus; assay: Antiviral activity against hMPV C-85473 infected in rhesus monkey LLC-MK2 cells after 3 days by RT-PCR; assay type: functional, organism-based; details: C-85473, LLC-MK2, 72 h
Outline: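 Twofold serial dilutions of peptide mixed with 107 TCID50 virus in infection medium (Opti-MEM with 2 µg/ml trypsin) and added to LLC-MK2 cells. After 2 h, medium replaced with fresh medium containing the same peptide dilutions. Supernatants collected on day 3 and N gene quantified by real-time RT-PCR (TaqMan). IC50 from triplicate experiments.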

[2] = test system: LLC-MK2; assay: Cytotoxicity against rhesus monkey LLC-MK2 cells at 9 uM after 3 days by MTT assay; assay type: cell-based, Macaca mulatta; details: llc-mk2, 72 h
Outline: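 Serial peptide dilutions in hMPV infection medium applied to LLC-MK2 cells for 3 days. MTT (1 mg/ml) added for 2 h at 37°C, dye solubilized in acidic isopropanol, absorbance read at 570. Absorbance below that of control cells taken as cytotoxicity.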

[3] = species: Mus musculus; assay: Effect on pulmonary inflammation in BALB/c mouse lung assessed as change in perivascular inflammation after 5 days by histopathological analysis; assay type: functional, organism-based
Outline: (§1)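 Female BALB/c mice, 4-6 weeks old, received intranasal hMPV C-85473 (2 x 106 TCID50/ml, 70 µl) or PBS, with or without 7 µM synthetic peptide by the same route. Six lungs/group taken on day 5, fixed in 10% buffered formalin, paraffin-embedded, cut at 5 µm, stained with H&E. Each inflammation type scored on a 0-4 scale.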

[4] = species: Mus musculus; assay: Effect on airway obstruction in hMPV infected BALB/c mouse assessed as decrease in enhanced pause treated simultaneously with viral challenge
[5] = species: Mus musculus; assay: Effect on pulmonary inflammation in BALB/c mouse lung assessed as change in peribronchiolar inflammation after 5 days by histopathological analysis; assay type: functional, organism-based; outline: as §1

| IC50 [1] [µM] | Compound | Activity [2] | Activity [3] | Activity [4] | Activity [5] |
| --- | --- | --- | --- | --- | --- |
| > 9 | CC[C@H](C)[C@H](NC(=O)[C@H](CCCNC(=N)N)NC(=O)[C@H](CC(N)=O)NC(=O)[C@H](CO)NC(=O)[C@H](CCC(N)=O)NC(=O)[C@H](CC(=O)O)NC(=O)[C@@H](NC(=O)[C@H](CC(C)C)NC(=O)[C@H](C)NC(=O)[C@H](CCC(N)=O)NC(=O)[C@H](CO)NC(=O)[C@H](CC(N)=O)NC(=O)[C@H](CCC(=O)O)NC(=O)[C@@H](NC(=O)[C@H](CO)NC(=O)[C@H](CCC(=O)O)NC(=O)[C@H](Cc1ccccc1)NC(=O)[C@@H](NC(=O)[C@H](CCC(N)=O)NC(=O)[C@H](CC(=O)O)NC(=O)[C@H](CC(C)C)NC(=O)[C@H](C)NC(=O)[C@@H](NC(=O)[C@H](CC(N)=O)NC(=O)[C@@H](N)Cc1ccccc1)C(C)C)C(C)C)[C@@H](C)CC)C(C)C)C(=O)N[C@@H](CC(C)C)C(=O)N[C@@H](CO)C(=O)N[C@@H](CO)C(=O)N[C@@H](C)C(=O)N[C@@H](CCC(=O)O)C(=O)O (H-FNVALDQVFESIENSQALVDQSNRILSSAE-OH) | Not Active |  |  |  |
| > 9 | CC[C@H](C)[C@H](NC(=O)[C@H](CCCNC(=N)N)NC(=O)[C@H](CC(N)=O)NC(=O)[C@H](CO)NC(=O)[C@H](CCC(N)=O)NC(=O)[C@H](CC(=O)O)NC(=O)[C@@H](NC(=O)[C@H](CC(C)C)NC(=O)[C@H](C)NC(=O)[C@H](CCC(N)=O)NC(=O)[C@H](CO)NC(=O)[C@H](CC(N)=O)NC(=O)[C@H](CCC(=O)O)NC(=O)[C@@H](NC(=O)[C@H](CO)NC(=O)[C@H](CCC(=O)O)NC(=O)[C@H](Cc1ccccc1)NC(=O)[C@@H](NC(=O)[C@H](CCC(N)=O)NC(=O)[C@H](CC(=O)O)NC(=O)[C@H](CC(C)C)NC(=O)[C@H](C)NC(=O)[C@@H](NC(=O)[C@H](CC(N)=O)NC(=O)[C@@H](N)Cc1ccccc1)C(C)C)C(C)C)[C@@H](C)CC)C(C)C)C(=O)N[C@@H](CC(C)C)C(=O)N[C@@H](CO)C(=O)N[C@@H](CO)C(=O)N[C@@H](C)C(=O)N[C@@H](CCC(=O)O)C(=O)N[C@@H](CCCCN)C(=O)NCC(=O)N[C@@H](CC(N)=O)C(=O)O (H-FNVALDQVFESIENSQALVDQSNRILSSAEKGN-OH) | Not Active |  |  |  |
| 1.52 | CC[C@H](C)[C@H](NC(=O)[C@H](CCCNC(=N)N)NC(=O)[C@H](CC(N)=O)NC(=O)[C@H](CO)NC(=O)[C@H](CCC(N)=O)NC(=O)[C@H](CC(=O)O)NC(=O)[C@@H](NC(=O)[C@H](CC(C)C)NC(=O)[C@H](C)NC(=O)[C@H](CCC(N)=O)NC(=O)[C@H](CO)NC(=O)[C@H](CC(N)=O)NC(=O)[C@H](CCC(=O)O)NC(=O)[C@@H](NC(=O)[C@H](CO)NC(=O)[C@H](CCC(=O)O)NC(=O)[C@H](Cc1ccccc1)NC(=O)[C@@H](NC(=O)[C@H](CCC(N)=O)NC(=O)[C@H](CC(=O)O)NC(=O)[C@H](CC(C)C)NC(=O)[C@H](C)NC(=O)[C@@H](NC(=O)[C@H](CC(N)=O)NC(=O)[C@@H](N)Cc1ccccc1)C(C)C)C(C)C)[C@@H](C)CC)C(C)C)C(=O)N[C@@H](CC(C)C)C(=O)N[C@@H](CO)C(=O)N[C@@H](CO)C(=O)N[C@@H](C)C(=O)N[C@@H](CCC(=O)O)C(=O)N[C@@H](CCCCN)C(=O)NCC(=O)N[C@@H](CC(N)=O)C(=O)N[C@H](C(=O)NCC(=O)O)[C@@H](C)O (H-FNVALDQVFESIENSQALVDQSNRILSSAEKGNTG-OH) | Not Active |  |  |  |
| 3.24 | CC[C@H](C)[C@H](NC(=O)[C@H](C)NC(=O)[C@@H](NC(=O)[C@@H](NC(=O)[C@H](CCC(=O)O)NC(=O)[C@H](CO)NC(=O)[C@H](CCC(=O)O)NC(=O)[C@@H](N)CC(C)C)C(C)C)[C@@H](C)O)C(=O)N[C@@H](CCCCN)C(=O)N[C@@H](CC(N)=O)C(=O)N[C@@H](C)C(=O)N[C@@H](CC(C)C)C(=O)N[C@@H](CCCCN)C(=O)N[C@@H](CCCCN)C(=O)N[C@H](C(=O)N[C@@H](CC(N)=O)C(=O)N[C@@H](CCC(=O)O)C(=O)N[C@@H](C)C(=O)N[C@H](C(=O)N[C@@H](CO)C(=O)N[C@H](C(=O)N[C@@H](CC(C)C)C(=O)NCC(=O)N[C@@H](CC(N)=O)C(=O)NCC(=O)N[C@H](C(=O)N[C@@H](CCCNC(=N)N)C(=O)N[C@H](C(=O)N[C@@H](CC(C)C)C(=O)N[C@@H](C)C(=O)N[C@H](C(=O)N[C@@H](C)C(=O)N[C@H](C(=O)N[C@@H](CCCNC(=N)N)C(=O)N[C@@H](CCC(=O)O)C(=O)O)C(C)C)[C@@H](C)O)C(C)C)C(C)C)[C@@H](C)O)C(C)C)[C@@H](C)O (H-LESEVTAIKNALKKTNEAVSTLGNGVRVLATAVRE-OH) | Not Active |  |  |  |
| > 9 | CC[C@H](C)[C@H](NC(=O)[C@H](CCCNC(=N)N)NC(=O)[C@H](CC(N)=O)NC(=O)[C@H](CO)NC(=O)[C@H](CCC(N)=O)NC(=O)[C@H](CC(=O)O)NC(=O)[C@@H](NC(=O)[C@H](CC(C)C)NC(=O)[C@H](C)NC(=O)[C@H](CCC(N)=O)NC(=O)[C@H](CO)NC(=O)[C@H](CC(N)=O)NC(=O)[C@H](CCC(=O)O)NC(=O)[C@@H](NC(=O)[C@H](CO)NC(=O)[C@H](CCC(=O)O)NC(=O)[C@H](Cc1ccccc1)NC(=O)[C@@H](NC(=O)[C@H](CCC(N)=O)NC(=O)[C@H](CC(=O)O)NC(=O)[C@H](CC(C)C)NC(=O)[C@H](C)NC(=O)[C@@H](NC(=O)[C@@H](N)CC(N)=O)C(C)C)C(C)C)[C@@H](C)CC)C(C)C)C(=O)N[C@@H](CC(C)C)C(=O)N[C@@H](CO)C(=O)N[C@@H](CO)C(=O)N[C@@H](C)C(=O)O (H-NVALDQVFESIENSQALVDQSNRILSSA-OH) | Not Active | inactive | inactive | inactive |
| 3.31 | CC[C@H](C)[C@H](NC(=O)[C@H](CCCNC(=N)N)NC(=O)[C@H](CC(N)=O)NC(=O)[C@H](CO)NC(=O)[C@H](CCC(N)=O)NC(=O)[C@H](CC(=O)O)NC(=O)[C@@H](NC(=O)[C@H](CC(C)C)NC(=O)[C@H](C)NC(=O)[C@H](CCC(N)=O)NC(=O)[C@H](CO)NC(=O)[C@H](CC(N)=O)NC(=O)[C@H](CCC(=O)O)NC(=O)[C@@H](NC(=O)[C@H](CO)NC(=O)[C@H](CCC(=O)O)NC(=O)[C@H](Cc1ccccc1)NC(=O)[C@@H](NC(=O)[C@H](CCC(N)=O)NC(=O)[C@H](CC(=O)O)NC(=O)[C@H](CC(C)C)NC(=O)[C@H](C)NC(=O)[C@@H](NC(=O)[C@H](CC(N)=O)NC(=O)[C@H](Cc1ccccc1)NC(=O)[C@H](CCC(N)=O)NC(=O)[C@H](CC(=O)O)NC(=O)[C@H](CCC(=O)O)NC(=O)[C@@H]1CCCN1)C(C)C)C(C)C)[C@@H](C)CC)C(C)C)C(=O)N[C@@H](CC(C)C)C(=O)N[C@@H](CO)C(=O)N[C@@H](CO)C(=O)N[C@@H](C)C(=O)N[C@@H](CCC(=O)O)C(=O)N[C@@H](CCCCN)C(=O)NCC(=O)N[C@@H](CC(N)=O)C(=O)N[C@H](C(=O)NCC(=O)O)[C@@H](C)O (H-PEDQFNVALDQVFESIENSQALVDQSNRILSSAEKGNTG-OH) | Not Active |  |  |  |
